Measurements as given in ChEMBL document CHEMBL1914423, “New imidazo[2,1-b]thiazole derivatives: synthesis, in vitro anticancer evaluation, and in silico studies” (Eur J Med Chem, 2011).

Assays:
[1] = Antiproliferative activity against human A375P cells after 48 hrs by MTT assay; format: functional, cell-based
Outline: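 A375P cells in DMEM with 10% FBS at 37 °C, 5% CO2. Seeded at 5×10³ cells/well, held 24 h, then treated with 12-point 3-fold serial dilutions for 48 h. Viability by MTT reduction. IC50 values are means of triplicate experiments.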

CCRF-CEM = experiment: Anticancer activity against human CCRF-CEM cells assessed as cell growth at 10^-5 M after 48 hrs by SRB assay; format: functional; conditions: read-out: Activity
Outline: (§1)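 NCI-60 single-dose screen at one concentration. Cells grown in RPMI 1640 with 5% FBS and 2 mM L-glutamine, plated at 5000–40,000 cells/well, and pre-incubated 24 h at 37 °C in 5% CO2 before DMSO-dissolved drug was added. Cells fixed with TCA, SRB-stained, absorbance read at 515 nm. Percent growth calculated against time-zero and untreated control plates.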

HL-60(TB) = experiment: Anticancer activity against human HL-60(TB) cells assessed as cell growth at 10^-5 M after 48 hrs by SRB assay; format: functional; conditions: HL-60, 48 h, read-out: Activity
Outline: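 NCI-60 single-dose screen. Cells in RPMI 1640 with 5% FBS and 2 mM L-glutamine were plated at 5000–40,000 cells/well and preincubated 24 h at 37 °C before one compound concentration. Time-zero plates were TCA-fixed at drug addition. For suspension cells, settled cells were fixed with cold TCA, then SRB-stained and read at 515 nm. Percent growth was calculated from time-zero, control and treated absorbances.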

K562 = experiment: Anticancer activity against human K562 cells assessed as cell growth at 10^-5 M after 48 hrs by SRB assay; format: functional; conditions: K562, 48 h, read-out: Activity; outline: as §1
SR = experiment: Anticancer activity against human SR cells assessed as cell growth at 10^-5 M after 48 hrs by SRB assay; format: functional; conditions: read-out: Activity
Outline: (§2)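 NCI-60 single-dose screen: cells in RPMI 1640 with 5% FBS and 2 mM L-glutamine, plated at 5000–40,000 cells/well by doubling time, and preincubated 24 h at 37 °C. Compound given at one concentration from DMSO stock. Cells TCA-fixed and SRB-stained, absorbance at 515 nm. Percent growth relative to time-zero and untreated controls; inhibition % = 100 − growth %.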

A549 = experiment: Anticancer activity against human A549 cells assessed as cell growth at 10^-5 M after 48 hrs by SRB assay; format: functional; conditions: A549, 48 h, read-out: Activity; outline: as §1
EKVX = experiment: Anticancer activity against human EKVX cells assessed as cell growth at 10^-5 M after 48 hrs by SRB assay; format: functional; conditions: read-out: Activity; outline: as §1
HOP-62 = experiment: Anticancer activity against human HOP62 cells assessed as cell growth at 10^-5 M after 48 hrs by SRB assay; format: functional; conditions: HOP-62, 48 h, read-out: Activity; outline: as §1
NCI-H460 = experiment: Anticancer activity against human NCI-H460 cells assessed as cell growth at 10^-5 M after 48 hrs by SRB assay; format: functional; conditions: NCI-H460, 48 h, read-out: Activity
COLO 205 = experiment: Anticancer activity against human COLO205 cells assessed as cell growth at 10^-5 M after 48 hrs by SRB assay; format: functional; conditions: COLO 205, 48 h, read-out: Activity; outline: as §1
HT-29 = experiment: Anticancer activity against human HT-29 cells assessed as cell growth at 10^-5 M after 48 hrs by SRB assay; format: functional; conditions: HT-29, 48 h, read-out: Activity; outline: as §1
SF-295 = experiment: Anticancer activity against human SF295 cells assessed as cell growth at 10^-5 M after 48 hrs by SRB assay; format: functional; conditions: SF-295, 48 h, read-out: Activity
SNB-75 = experiment: Anticancer activity against human SNB75 cells assessed as cell growth at 10^-5 M after 48 hrs by SRB assay; format: functional; conditions: SNB-75, 48 h, read-out: Activity; outline: as §2
LOX IMVI = experiment: Anticancer activity against human LOXIMVI cells assessed as cell growth at 10^-5 M after 48 hrs by SRB assay; format: functional; conditions: read-out: Activity; outline: as §1
Malme-3M = experiment: Anticancer activity against human MALME-3M cells assessed as cell growth at 10^-5 M after 48 hrs by SRB assay; format: functional; conditions: read-out: Activity; outline: as §1
M14 = experiment: Anticancer activity against human M14 cells assessed as cell growth at 10^-5 M after 48 hrs by SRB assay; format: functional; conditions: M14, 48 h, read-out: Activity; outline: as §1
SK-MEL-5 = experiment: Anticancer activity against human SK-MEL-5 cells assessed as cell growth at 10^-5 M after 48 hrs by SRB assay; format: functional; conditions: SK-MEL-5, 48 h, read-out: Activity
IGROV-1 = experiment: Anticancer activity against human IGROV1 cells assessed as cell growth at 10^-5 M after 48 hrs by SRB assay; format: functional; conditions: IGROV-1, 48 h, read-out: Activity; outline: as §1
OVCAR-4 = experiment: Anticancer activity against human OVCAR4 cells assessed as cell growth at 10^-5 M after 48 hrs by SRB assay; format: functional; conditions: OVCAR-4, 48 h, read-out: Activity
NCI/ADR-RES = experiment: Anticancer activity against human NCI/ADR-RES cells assessed as cell growth at 10^-5 M after 48 hrs by SRB assay; format: functional; conditions: read-out: Activity
SK-OV-3 = experiment: Anticancer activity against human SKOV3 cells assessed as cell growth at 10^-5 M after 48 hrs by SRB assay; format: functional; conditions: SK-OV-3, 48 h, read-out: Activity
786-0 = experiment: Anticancer activity against human 786-0 cells assessed as cell growth at 10^-5 M after 48 hrs by SRB assay; format: functional; conditions: 786-0, 48 h, read-out: Activity; outline: as §1
ACHN = experiment: Anticancer activity against human ACHN cells assessed as cell growth at 10^-5 M after 48 hrs by SRB assay; format: functional; conditions: read-out: Activity; outline: as §1
DU-145 = experiment: Anticancer activity against human DU145 cells assessed as cell growth at 10^-5 M after 48 hrs by SRB assay; format: functional; conditions: DU-145, 48 h, read-out: Activity; outline: as §1
MCF7 = experiment: Anticancer activity against human MCF7 cells assessed as cell growth at 10^-5 M after 48 hrs by SRB assay; format: functional; conditions: MCF7, 48 h, read-out: Activity; outline: as §1
MDA-MB-231 = experiment: Anticancer activity against human MDA-MB-231 cells assessed as cell growth at 10^-5 M after 48 hrs by SRB assay; format: functional; conditions: MDA-MB-231, 48 h, read-out: Activity; outline: as §1
T47D = experiment: Anticancer activity against human T47D cells assessed as cell growth at 10^-5 M after 48 hrs by SRB assay; format: functional; conditions: read-out: Activity; outline: as §2
MDA-MB-468 = experiment: Anticancer activity against human MDA-MB-468 cells assessed as cell growth at 10^-5 M after 48 hrs by SRB assay; format: functional; conditions: MDA-MB-468, 48 h, read-out: Activity

SMILES | IC50 [1] [µM] | growth at 10 µM (CCRF-CEM) [%] | growth at 10 µM (HL-60(TB)) [%] | growth at 10 µM (K562) [%] | growth at 10 µM (SR) [%] | growth at 10 µM (A549) [%] | growth at 10 µM (EKVX) [%] | growth at 10 µM (HOP-62) [%] | growth at 10 µM (NCI-H460) [%] | growth at 10 µM (COLO 205) [%] | growth at 10 µM (HT-29) [%] | growth at 10 µM (SF-295) [%] | growth at 10 µM (SNB-75) [%] | growth at 10 µM (LOX IMVI) [%] | growth at 10 µM (Malme-3M) [%] | growth at 10 µM (M14) [%] | growth at 10 µM (SK-MEL-5) [%] | growth at 10 µM (IGROV-1) [%] | growth at 10 µM (OVCAR-4) [%] | growth at 10 µM (NCI/ADR-RES) [%] | other results
O=C(NCCNc1nccc(-c2c(-c3cccc(O)c3)nc3sccn23)n1)Nc1cccc(C(F)(F)F)c1 | 4.2 | 23.1 | 36.4 | 70.6 | 59.2 | 39.3 | 91.2 | 83.5 | 80.1 | 53.2 | 38.9 | 75.5 | 66.2 | 64.5 | 23.6 | -21.7 | 53.5 | 65.6 | 110 | 108 | growth at 10 µM (SK-OV-3): 85%; growth at 10 µM (786-0): 79.4%; growth at 10 µM (ACHN): 85.1%; growth at 10 µM (DU-145): 89%; growth at 10 µM (MCF7): 55.6%; growth at 10 µM (MDA-MB-231): 37.7%; growth at 10 µM (T47D): 63.8%; growth at 10 µM (MDA-MB-468): -40.6%
O=C(NCCNc1nccc(-c2c(-c3cccc(O)c3)nc3sccn23)n1)Nc1cc(C(F)(F)F)cc(C(F)(F)F)c1 | > 10 | 39.1 | 97.3 | 72.7 | 65.3 | 57.7 | 52.2 | 118 | 51.8 | 45.1 | 63.1 | 66.8 | 66.1 | 60.6 | 60.5 | 21.4 | 59.7 | 65.2 | 121 | 87.8 | growth at 10 µM (SK-OV-3): 89.3%; growth at 10 µM (786-0): 82%; growth at 10 µM (ACHN): 65.9%; growth at 10 µM (DU-145): 97.1%; growth at 10 µM (MCF7): 67.5%; growth at 10 µM (MDA-MB-231): 41.4%; growth at 10 µM (T47D): 72%; growth at 10 µM (MDA-MB-468): 57.8%
COc1cccc(-c2nc3sccn3c2-c2ccnc(NCCNC(=O)c3ccccc3)n2)c1 | > 10 | 52.5 | 94.2 | 67.5 | 79.8 | 75.3 | 106 | 111 | 84.9 | 51.8 | 53.5 | 85.4 | 92.6 | 54.8 | 26.7 | 40.1 | 55.3 | 69.2 | 109 | 70.5 | growth at 10 µM (SK-OV-3): 88.5%; growth at 10 µM (786-0): 78.4%; growth at 10 µM (ACHN): 65.8%; growth at 10 µM (DU-145): 100%; growth at 10 µM (MCF7): 81.7%; growth at 10 µM (MDA-MB-231): 83.5%; growth at 10 µM (T47D): 61.9%; growth at 10 µM (MDA-MB-468): 79.4%
COc1cccc(-c2nc3sccn3c2-c2ccnc(NCCNC(=O)c3ccccc3O)n2)c1 | 7.5 | 34.7 | 99.5 | 59.4 | 95 | 82.5 | 98.9 | 114 | 92.1 | 107 | 96.4 | 101 | 103 | 68.5 | 57.5 | 46.9 | 48.6 | 60.9 | 116 | 54.6 | growth at 10 µM (SK-OV-3): 90%; growth at 10 µM (786-0): 91%; growth at 10 µM (ACHN): 62%; growth at 10 µM (DU-145): 94.5%; growth at 10 µM (MCF7): 88.5%; growth at 10 µM (MDA-MB-231): 89.4%; growth at 10 µM (T47D): 60.1%; growth at 10 µM (MDA-MB-468): 102%
